# Fewer inactive variants are shown than the library holds.
# B1: tRNA (parent)
# chain: GUUCCGUUGGCGUAAUGGUAACGCGUCUCCCUCCUAAGGAGAAGACUGCGGGUUCGAGUCCCGUACGGAACG
# Variants of: B1
# Test: yeast fitness relative to wild type (ratio to wild type); higher = fitter; tRNA-Arg(CCU), competitive growth, 37 C, YPD
# Summary of the method: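 The tRNA-Arg(CCU) gene variants were made by chemical synthesis with a 3% per-site mutation rate at 69 sites and inserted at the native genomic locus of Saccharomyces cerevisiae. After pooling, the strains were competed in YPD at 37°C for 24 hours in six parallel replicates. Gene amplicons from the start population and each end population were read by 100-nucleotide paired-end sequencing, and Darwinian fitness relative to wild type was taken from genotype frequency changes. Genotypes needed ≥ 100 starting reads, and estimates < 0.5 were set to 0.5.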
row,Variant,yeast fitness
1,GUUCCGUUCGCGUAAUGGUAACGCGUCUCCCUCCUAGGGAGAAGACUGCGGGUUCGAGUCCUGUACGGAACG [G9C A37G C62U],≤ 0.5
2,GUUCCGUUCGCGUAAUGGUAACGCGUCUCCCUCCUAAGGAGAAGACUGCGGGUUCGGGACCCGUACGGAACG [G9C A57G U59A],≤ 0.5
3,GUUCCGUUCGCGUAUCGGUAACGCGUCUCCCUCCUUAGGAGAAGACUGCGGGUUCGAGUCCCGUACGGCACG [G9C A15U U16C A36U A69C],≤ 0.5
4,GUUCCGUUCGCGUAAUGGUAACGCGUCUCCCUCCUAAGGAGAAGACUGCGGGUUCGCGUCCCGUACGGAACG [G9C A57C],0.56
5,GUUCCGUUCGCGUGAUGGUAACGCGUCUCCCUCCUAAGGAGAAGACUGCGGGUUCGUGUAGCGUACGGAACG [G9C A14G A57U C60A C61G],≤ 0.5
6,GUUCCGUUCGCGUUAUGGUAACGCGUCUCCCUCCUAAGGAGAAGACUCCGGGUUCGAGUCCCGUACGGUACG [G9C A14U G48C A69U],≤ 0.5
7,GUUCCGUUCGCGUAAUGGUGACGCGUCUCCCUCCUAAGGAGAAGACUGCGGGUUCGAGUCCCGUACGGAACG [G9C A20G],0.668
8,GUUCCGUUCGCGUAAUGGUUACGCGUCUCCCUCCUAAGGAGAAGACUGCGGGUUCGAGUCCCGUACGGAACG [G9C A20U],0.667
9,GUUCCGUUCGCGUAAUGGUGACGCGUCUCCCUCCUUAGGAGAAGACUGCGGGUUCGAGUCCCGUACGGAACG [G9C A20G A36U],≤ 0.5
10,GUUCCGUUCGCGUGAUGGUAACGCGUCUCCCUCCUAAGGAGAAGACUGCGGGUUCGAGUCCCGUAUGGAACG [G9C A14G C66U],≤ 0.5
11,GUUCCGUUCGCGUAAUGGUGACGCGUCUCCCUCCCGAGGAGAAGACUGCGGGUUCGAAUCCCGUACAGAACG [G9C A20G U35C A36G G58A G67A],≤ 0.5
12,GUUCCGUUCGCGUAUUGGUAACGCGUCUCCUUCCCAAGGAGAAGACUGCGCGUUCAAGUCCGGUACGGAACG [G9C A15U C31U U35C G51C G56A C62G],≤ 0.5
13,GUUCCGUUCGCGUAAUGGUAUCGCGUUUCCCUCCUAAGGAGAAAACUGCGGGUUCGAGUCCCGUAUGGAACG [G9C A21U C27U G44A C66U],0.602
14,GUUCCGUUCGCGUGAUGGUAACGCGUCUCCCUCCUAAGGAGAAGACUGCGGGUUCGAGUCCCGUACGGAACG [G9C A14G],0.579
15,GUUCCGUUCGCGUAUUGGUAACGCGUCUCCCUCCUAAGGAGAAGACUGCGGGUUCGAGUGGCGUACGCAACG [G9C A15U C60G C61G G68C],≤ 0.5
16,GUUCCGUUCGCGUAAUGGUAACGCGUCUCCCUCCUAUGGAGAAGACUGCGGGUUCGAGUCCCGUACGGAACG [G9C A37U],0.663
17,GUUCCGUUCGCGUAGUGGUAUCGCGUCUCCCUCCUAAGGAGAAGACUGCGGGUUCAGGUCCCGUACAGAACG [G9C A15G A21U G56A A57G G67A],0.593
18,GUUCCGUUAGCGUAAUGGUAACGCGUCUCCCUCCCAAGGAGUAGACUGCGGGUUCGAGUCCCGUACGGAACG [G9A U35C A42U],≤ 0.5
19,GUUCCGUUCGCGUAAUGGUAACGCGUCUCCCUCCUCAGGAGAAGACUGGGGGUUCGAGUCCCGUGCGGAACG [G9C A36C C49G A65G],0.681

row,Variant,yeast fitness
1,GUUCCGUUCGCGUAAUGGUAACGCGUCUCCCUCCUAAGGAGAUGACUGCGGGUUCGAGUCCCGUACGGAACG [G9C A43U],0.694
2,GUUCCGUUCGCGUACUGGUAACGCGUCUCCCUCCUAAGGAGAAGACUGCGGCUUCGAGUCCCGUACGGAACG [G9C A15C G52C],≤ 0.5
3,GUUCCGUUCGCGUAUUGGUAACGCGUCGCCCUCCUAAGGAGAAGACUGCGGGUUGGAGUCCCGUACGGUACG [G9C A15U U28G C55G A69U],0.599
4,GUUCCGUUCGCGUAAUGGUAACGCGUCUCCCUCCUAAGGUGAAGACUGCGGGUUCGAGUCCCGUAUGGAACG [G9C A40U C66U],0.622
5,GUUCCGUUCGCGUGAUGGUAACGCGUCUUCCUCCUCAGGAGAAGGCUGCGGGUUCGAGUCCCGUACUGAACG [G9C A14G C29U A36C A45G G67U],≤ 0.5
6,GUUCCGUUCGCGUCAUGGUAACGCGUCUCCCUCCUAAGGAGAAGACUGCGGGUUCGAGUCCCGUAUGGAACG [G9C A14C C66U],≤ 0.5
7,GUUCCGUUCGCGUAAUGGUAACGCGUCUCCCUCCUAUGGAGAAGACUGCGGAUUCGAGUCCCGUACGGAACG [G9C A37U G52A],≤ 0.5
8,GUUCCGUUCGCGUAAUGGUAACGCGUCUCCCUCCUAAGGAGUAGACUGCGGGUUCGAGUCCCGUACGGAACG [G9C A42U],0.624
9,GUUCCGUUCGCGUAAUGGUAACGCGUCUCCCUCCUAAGGAGGAGACUGCGGGUUCGAGUCCCGUACGGAACG [G9C A42G],0.673
10,GUUCCGUUCGCGUGAGGGUAACACGUCUCCCUACUAAGGAGAAAACUGCGGGUUCGAGUCCCGUAUGGAACG [G9C A14G U16G G23A C33A G44A C66U],≤ 0.5
11,GUUCCGUUCGCGUGAUGGUAACGCGUCUCCCUCCUAAGGAGAAGACUGCGGGUUGGAGUCUCGUACGGAACG [G9C A14G C55G C61U],≤ 0.5
12,GUUCCGUUCGCGUCACGGUAACGCGUUUACCUGCUAAGGAGAAGACUGCGGGUUCGAGUCCCGUAAGGAACG [G9C A14C U16C C27U C29A C33G C66A],0.577
13,GUUCCGUUCGCGUAAUGGUCACGCGUUUCCCUCCUAAGAAGAAGACUGCGGGUUCAACUCCCGUACGGAACG [G9C A20C C27U G39A G56A G58C],≤ 0.5
14,GUUCCGUUCGCGUACUGGUAACGCGUCUCCCUCGUAAGGAGAAGACUGCGGGUUCGAGUCCCGUACGGAACG [G9C A15C C34G],≤ 0.5
15,GUUCCGUUCGCGUAAUGGUAUCGCGUCUCCCUCCUAAGGAGAAGACUGCGGGUACGAGUCCCGUACGGAGCG [G9C A21U U54A A70G],≤ 0.5
16,GUUCCGUUCGCGUAAUGGUAACGCGUCUCCCUCCUAAGGAGAAGGCUGCGGGUUCGAGUCCCGUACGGAACG [G9C A45G],0.78
17,GUUCCGUUCGCGUAGUGGUAACGCGUCUCCCUCCUAAGGAGAAGACUGCGGGUUCGAGUCCCGUACGGAACG [G9C A15G],0.633
18,GUUCCGUUCGCGUCAUGGUUACCCGUCUCCUUCCUAAGGAGAAGACUGCGGGUUUGAGUCCCGUACGGAACG [G9C A14C A20U G23C C31U C55U],≤ 0.5
19,GUUCCGUUCGCGUAAUGGUUACGCGUCACCCUCCUAAGGAGAAGACUGCGGGUUCGAGUCCCGUACGGAACG [G9C A20U U28A],0.535

# — the RNAGym collection of RNA variant scans (doi:10.1126/science.aae0568)
